Experimental findings from ChEMBL document CHEMBL1122315, “1,2-Dihydropyrido[3,4-b]pyrazines: structure-activity relationships” (1983) are described below.

The test system of assay [1] is L1210. Nature of the assay: Fraction of the cell population of cultured lymphoid leukemia L1210 cells in mitosis after 24 hr; at the concentration of 0.3 uM. In kind it is functional, Mus musculus.
Assay [2] concerns P388. Kind of assay: antitumor activity against lymphocyte leukemia P388 in mice as percentage of increase in life span for 1 day schedule. Format: functional, Mus musculus. An outline of the steps: (§1)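 Mice bearing lymphocytic leukemia P388 were treated. The value is the percent increase in life span at the highest nontoxic dose tested.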
Assay [3] deals with L1210. Nature of the assay: inhibition of proliferation of cultured lymphoid leukemia L1210 cells during 48 hr. In kind it is functional. Particulars: Mus musculus, L1210, 48 h, read-out: ID50. The procedure, abridged:
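Cultured L1210 cells were exposed to agent for 48 h. The value is the concentration that holds proliferation to 50% of untreated control.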

Assay [4] has as its system L1210. Kind of assay: Fraction of the cell population of cultured lymphoid leukemia L1210 cells in mitosis after 12 hr. Format: functional, Mus musculus.
Assay [5] concerns P388. Kind of assay: antitumor activity against lymphocyte leukemia P388 in mice as percentage of increase in life span for 30th day survivor, 1-5 days schedule. Format: functional, Mus musculus.
The test system of assay [6] is P388. Nature of the assay: antitumor activity against lymphocyte leukemia P388 in mice as percentage of increase in life span for 1-5 days schedule (values in the parenthesen indicates dose). In kind it is functional, Mus musculus. An outline of the steps: as §1
For assay [7], the system named is L1210. Kind of assay: Antitumor activity against lymphoid leukemia L1210 in mice for 1-9 days schedule. Format: functional, Mus musculus. An outline of the steps:
(§2)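 Mice bearing L1210 leukemia; the read-out is the percent increase in life span, reported at the highest nontoxic dose tested. Toxic doses are flagged separately.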

Assay [8] concerns L1210. Kind of assay: Antitumor activity against lymphoid leukemia L1210 in mice for 1 day schedule. In kind it is functional, Mus musculus. The procedure, abridged: as §2
The test system of another assay is KB. Kind of assay: Inhibition of colony formation of KB human epidermoid carcinoma cells. In kind it is functional. Particulars: read-out: ED50 (the source's name).
The subject of assay [9] is L1210. Nature of the assay: Fraction of the cell population of cultured lymphoid leukemia L1210 cells in mitosis after 12 hr; at the concentration of 0.3 uM. Format: functional, Mus musculus.
The subject of assay [10] is L1210. Nature of the assay: Fraction of the cell population of cultured lymphoid leukemia L1210 cells in mitosis after 12 hr; at the concentration of 0.01 uM. In kind it is functional, Mus musculus.
Assay [11] concerns L1210. Kind of assay: Fraction of the cell population of cultured lymphoid leukemia L1210 cells in mitosis after 12 hr; at the concentration of 0.03 uM. In kind it is functional, Mus musculus.
For assay [12], the system named is L1210. Kind of assay: Fraction of the cell population of cultured lymphoid leukemia L1210 cells in mitosis after 24 hr. In kind it is functional, Mus musculus.
A further assay relates to HEp-2 (Homo sapiens). Kind of assay: Inhibition of colony formation of human epidermoid carcinoma no. 2 (HEp-2) cells. Particulars: read-out: ED50 (the source's name).
Assay [13] relates to L1210. Kind of assay: Fraction of the cell population of cultured lymphoid leukemia L1210 cells in mitosis after 12 hr; at the concentration of 0.1 uM. Format: functional, Mus musculus.
The subject of assay [14] is P388. Kind of assay: antitumor activity against lymphocyte leukemia P388 in mice as percentage of increase in life span for 1-9 days schedule. Format: functional, Mus musculus. An outline of the steps:
as §1

The test system of assay [15] is P388. Kind of assay: antitumor activity against lymphocyte leukemia P388 in mice as percentage of increase in life span for 1-9 days schedule. (values in the parenthesen indicates dose). Format: functional, Mus musculus. An outline of the steps: as §1
Assay [16] deals with L1210. Nature of the assay: Fraction of the cell population of cultured lymphoid leukemia L1210 cells in mitosis after 12 hr at the concentration of 0.03 uM. Format: functional, Mus musculus.
For assay [17], the system named is L1210. Nature of the assay: Fraction of the cell population of cultured lymphoid leukemia L1210 cells in mitosis after 24 hr at the concentration of 0.3 uM. Format: functional, Mus musculus.

Turning to `CCOC(=O)Nc1cc2ncc(-c3ccccc3)nc2c(N)n1`, the Mitotic index in the assay with L1210 [1] stood at 0.02. The molecule also registered an increase in lifespan (ILS) in the assay with P388 [2] of 0%. For the same molecule, the IC50 in the assay with L1210 [3] is greater than 300 nM.

As to `CCOC(=O)Nc1cc2c(c(N)n1)N=C(c1ccc3ccccc3c1)CN2`, the Mitotic index in the assay on L1210 [4] worked out at 0.6. Besides, the ILS with P388 [5] is recorded as 66%. Besides, the “ILS (mg/kg)” value in the assay with P388 [6] is listed as 53%. Moreover, the IC50 in the assay on L1210 [3] was found to be 6 nM.

In the case of `CCOC(=O)Nc1cc(N(C)CC(O)c2ccccc2)c(N)c(N)n1` (centres undefined), the ILS in the assay with P388 [2] is 0%. Also, in the assay on L1210 [3], the IC50 was greater than 300 nM.

For the molecule `CCOC(=O)Nc1cc(N)c2c(n1)NCC(CN(C)c1ccc(C(=O)OC)cc1)=N2`, the ILS in the assay with L1210 [7] and in the assay on L1210 [8] was 0% each time. In the assay with KB, the EC50 was 24000 nM.

As to `COC(=O)c1ccc(N(C)CC2=Nc3c(N)nc(N)nc3NC2)cc1`, the EC50 in the assay on KB is 21000 nM.

For `CCOC(=O)Nc1cc2c(c(N)n1)N=C(c1ccc(-c3ccccc3)cc1)CN2`, the Mitotic index in the assay on L1210 [9] was 0.42; with L1210 [10] it was 0.65. The molecule further returned an ILS with P388 [2] of 36%. Also, the IC50 in the assay with L1210 [3] turned out to be 6.1 nM.

As for `CCOC(=O)Nc1cc2ncc(-c3ccc(C(F)(F)F)cc3)nc2c(N)n1`, the IC50 with L1210 [3] is greater than 300 nM.

On to `CCOC(=O)Nc1cc2c(c(N)n1)N=C(CN(C)c1ccccc1)CN2`, for which the Mitotic index with L1210 [11] is recorded as 0.77; in the assay with L1210 [12] it was 0.8. In addition, in the assay on P388 [2], the increase in lifespan (ILS) is given as 114%. Also, the IC50 in the assay with L1210 [3] is 8.4 nM.

`CCOC(=O)Nc1cc2c(c(N)n1)N=C(CCc1ccccc1)CN2`: in the assay with L1210 [1], the Mitotic index is 0.33. In the assay on P388 [2], this molecule came in with an ILS of 29%. Also, in the assay on L1210 [3], the IC50 is 13 nM.

With `COC(=O)c1ccc(N(C)CC2=Nc3c(cc(N)nc3Cl)NC2)cc1`, in the assay on KB, the EC50 was greater than 100000 nM.

As for `CCOC(=O)Nc1cc2ncc(CNc3ccc(C(=O)OCC)cc3)nc2c(N)n1`, the EC50 in the assay on HEp-2 (Homo sapiens) turned out to be 42000 nM.

Take `CCOC(=O)Nc1cc2ncc(C(=O)N(C)c3ccccc3)nc2c(N)n1`: the ILS in the assay on L1210 [8] was 0%. Further, the EC50 in the assay on KB was greater than 100000 nM.

As for `CCOC(=O)c1ccc(NCC2=Nc3c(N)nc(N)nc3NC2)cc1`, the ILS with L1210 [7] is 0%; with L1210 [8] it was 8%. Moreover, in the assay on KB, the EC50 turned out to be 10000 nM.

`CCOC(=O)Nc1cc(N)c2nc(CN(C)c3ccc(C(=O)OC)cc3)cnc2n1`: the ILS in the assay on L1210 [7] and with L1210 [8] was 0% in each case. Moreover, the EC50 in the assay with KB was 240000 nM.

Regarding `CN(Cc1cnc2cc(N)nc(N)c2n1)c1ccccc1`, the ILS in the assay with L1210 [7] and with L1210 [8] was 0% throughout. In addition, the EC50 in the assay on KB is greater than 100000 nM.

Turning to `CCOC(=O)c1ccc(NCc2cnc3nc(N)nc(N)c3n2)cc1`, the ILS with L1210 [7] and in the assay on L1210 [8] was 0% each time. In the assay with KB, the EC50 came out at 17000 nM.

As to `COC(=O)c1ccc(N(C)Cc2cnc3nc(N)nc(N)c3n2)cc1`, the ILS turned out to be 2% in the assay with L1210 [7] and 3% in the assay on L1210 [8]. The EC50 in the assay with KB turned out to be 19000 nM.

For the molecule `CCOC(=O)Nc1cc2c(c(O)n1)N=C(CN(C)c1ccc(C(=O)OC)cc1)CN2`, the ILS in the assay on L1210 [8] was 2%. Besides, in the assay on KB, the EC50 was 8000 nM.

Take `CN(CC1=Nc2c(cc(N)nc2N)NC1)c1ccccc1`: the values for the Mitotic index in the assay on L1210 [13] and in the assay on L1210 [9] were 0.44 and 0.61, respectively. In addition, in the assay with P388 [14], the ILS is listed as 30%. For the same molecule, in the assay with L1210 [3], the IC50 worked out at 5.8 nM.

As for `CCOC(=O)Nc1cc2c(c(NC(=O)OCC)n1)N=C(CN(C)c1ccccc1)CN2`, the increase in lifespan (ILS) in the assay with L1210 [7] came out at 14%; in the assay with L1210 [8], 46%. Also, the EC50 in the assay on HEp-2 (Homo sapiens) was 1200 nM.

In the case of `CCOC(=O)Nc1cc2c(c(NC(=O)OCC)n1)N=C(C)CN2`, the ILS in the assay with L1210 [8] was 0%. The EC50 in the assay on KB was determined as 91000 nM.

Take `CCOC(=O)Nc1cc2ncc(CN(C)c3ccc(C(=O)OC)cc3)nc2c(N)n1`: in the assay on HEp-2 (Homo sapiens), the EC50 was found to be 19000 nM.

In the assay on L1210 [8], `CCOC(=O)Nc1cc2c(c(N)n1)NC(CN(C)c1ccccc1)CN2` (centres undefined) gave an ILS of 10%. Also, the EC50 with KB came out at 600 nM.

Consider `CCOC(=O)Nc1cc2ncc(CN(C)c3ccccc3)nc2c(N)n1`, for which the EC50 with KB came to 670 nM.

Take `CN(CC1=Nc2c(cc(N)nc2S)NC1)c1ccc(C(=O)O)cc1`: the EC50 in the assay on KB is 29000 nM.

For the molecule `CCOC(=O)Nc1cc2c(c(N)n1)N=C(c1ccc(C(F)(F)F)cc1)CN2`, the Mitotic index in the assay with L1210 [1] was determined as 0.01. The molecule also registered an ILS in the assay on P388 [2] of 0%. The “ILS (mg/kg)” value in the assay with P388 [15] amounted to 17%. The IC50 in the assay with L1210 [3] is 150 nM.

On to `CCOC(=O)Nc1ccc(/N=C/c2ccccc2)cn1`, for which the ILS with P388 [2] is 0%. The IC50 with L1210 [3] was greater than 300 nM.

As to `CCOC(=O)Nc1cc2c(c(N)n1)N=C(c1ccccc1)CN2C`, the Mitotic index in the assay on L1210 [9] is listed as 0.68. This molecule had an ILS in the assay with P388 [2] of 12%. The IC50 in the assay with L1210 [3] is 160 nM.

`CCOC(=O)Nc1ccc(/N=C(/C=C(/O)OCC)c2ccccc2)c(N)n1` yielded a Mitotic index in the assay with L1210 [1] of 0.03. In the assay on L1210 [3], the IC50 is greater than 300 nM.

As to `CCOC(=O)Nc1cc2c(c(N)n1)N=C(c1ccccc1)C(C)N2` (centres undefined), the ILS with P388 [2] is listed as 54%. Besides, the “ILS (mg/kg)” value with P388 [6] turned out to be 75%. In the assay on L1210 [3], the IC50 turned out to be 0.51 nM.

`CCOC(=O)Nc1cc2c(c(N)n1)N=C(c1ccccc1)CN2`: the Mitotic index with L1210 [16] is recorded as 0.65; with L1210 [17] it was 0.54. The molecule further yielded an ILS in the assay with P388 [2] of 55%. For the same molecule, in the assay on P388 [15], the “ILS (mg/kg)” value came to 51%. Besides, the IC50 with L1210 [3] was determined as 4.7 nM.
